Ecoli tolC: blocks growth of E. coli BW25113 tolC mutant. OD615. 2.2% of 65,000 active. growth inhibition, % at 10 µM (by protocol);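 active = growth inhibition at or above a cutoff equal to the mean over every tested compound plus 3 SD, cut at about 60% in these data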;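 note: growth measured after 20 h incubation at 37 °C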
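signal = optical density read at 615 nm | test system = E. coli ΔtolC::kan strain BW25113 | timing = 20 h compound exposure of bacteria at 37 °C | buffer or medium = LB medium plus 50 µg/mL kanamycin | compound dosing = 10 µM final, single dose | evaluation = % inhibition of E. coli growth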
FAK inh: FAK (human) kinase inhibition. Q05397. biochemical FAK kinase activity assay. inhibition, %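 (tested at 7 µM)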. 0.84% of 97,000 active. AID 727; in the data active = inhibition above about 19%;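 note: 0% = DMSO and 100% = reference compound high control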
PostGolgi ctrl: inhibits growth of the yeast control strain. efflux-deficient yeast background strain, growth absorbance A615, 16 h. inhibition, % at 10 µM. 5% of 98,000 active
Pyk2 oligo antag: blocks oligomerization of human Pyk2 in cells; Q14289; Q293 cells, Pyk2 FERM NanoBiT luminescence; hits give low values; z-score (the deposit names both 25 µM and 10 µM); 0.83% of 99,000 active; AID 1347419;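 active = Z-score of -3 or lower, scaled per plate to the spread of control and sample wells; inactive = z-score above -3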;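 note: negative z-score means lost luminescence so less FERM oligomerization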
PostGolgi yeast: growth inhibition of a yeast mutant, post-Golgi transport screen | post-Golgi transport phenotypic cell assay | inhibition, % at 10 µM | 0.9% of 98,000 active | AID 739;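 note: yeast cells grown in 1536-well plates; yeast grown about 18 h at 30C before absorbance read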
Calb biofilm kill: kills Candida albicans biofilms; inhibition, % at 6 µM; C. albicans biofilm + clotrimazole, Alamar Blue; 0.14% of 85,000 active;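 active = inhibition above 20%; inactive = inhibition below 20%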;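 note: preformed 24 hr biofilms exposed to compound for 48 hr; 0% = biofilm without compound and 100% = blank killed by clotrimazole plus chlorhexidine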
* marks the source's active call; other numbers are inactive results; . = not tested or not shown; ! = repeats disagree. Shown are actives, neighbours in structure and some others; about 6.9% of the full set was active somewhere. Cut-off read from the data, not from the text of the source, unless noted: active = inhibition above about 30%; inactive = the rest.

SMILES	Ecoli tolC	FAK inh	PostGolgi ctrl	Pyk2 oligo antag	PostGolgi yeast	Calb biofilm kill
CC(C)(C)NC(=O)C(c1ccccc1F)N(Cc1ccco1)C(=O)c1csnn1 (stereo unspecified)	-12.5	-4.8	5.7	0.05	3.7	11.0
O=C(COC(=O)c1cccc(S(=O)(=O)N2CCc3ccccc3C2)c1)NCc1ccco1	6.8	.	43.5*	-0.56	-4.7	7.3
COc1ccc(CNC(=O)c2cnc(C)cn2)cc1	.	1.8	-4.8	-0.73	22.0	.
Cn1c(=O)c2c(nc(Br)n2CCSc2ncccn2)n(C)c1=O	2.7	-0.4	8.1	2.6	3.9	2.5
O=C(Nc1ccc(Cn2cccn2)cc1)c1ccc(COc2cccc(Br)c2)cc1	.	0.3	7.8	0.74	-8.8	.
CCN(CCCNC(=O)c1c(C)cc(=O)oc1C)c1ccccc1	-3.0	-4.0	25.4	0.3	-3.2	2.5
Cc1occc1-c1nc(-c2ccncc2)no1	5.3	1.5	1.5	0.53	-4.8	3.9
CN1CCc2c(sc3c2C(=O)NC(c2ccc(-c4cccc(Cl)c4)o2)N3)C1 (stereo unspecified)	-1.9	.	.	.	.	9.3
O=C(Nc1ccccc1)OCc1cc(-c2ccccc2Cl)on1	.	2.0	33.2*	0.45	1.9	.
Clc1ccc(-n2nnnc2SCc2c(-c3ccccc3)nc3sccn23)cc1	12.3	-1.4	34.7*	0.38	1.0	5.1
Cc1cc(N2CCC(C)CC2)nc(-n2nc(C)cc2C)n1	100.0*	-0.8	10.0	-0.41	-0.5	6.1
N#CC1=C(N)OC2=C(C(=O)CCC2)C1c1ccsc1 (stereo unspecified)	-10.2	2.5	-0.1	-0.06	22.4	10.6
COC(=O)C1=C(C)OC(N)=C(C#N)C1c1cccnc1 (stereo unspecified)	.	-1.1	-1.3	0.22	3.7	3.4
CCC(C)(C)n1nnnc1C(c1ccc2ncccc2c1)N1CCN(c2nc3ccccc3s2)CC1 (stereo unspecified)	34.1	-5.3	33.7*	-1.56	-1.7	8.5
CC1=C(C(=O)Nc2ccccc2)C(c2ccco2)C(C#N)=C(SCC(=O)Nc2cccc(C)c2C)N1 (stereo unspecified)	31.0	1.3	-1.1	-0.45	-5.4	6.5
COc1ccc(C(c2nnnn2C2CCCC2)N2CCC(C)CC2)c(OC)c1 (stereo unspecified)	52.3	-1.4	3.1	-2.68	0.4	10.2
CC(C)C1=C2OC(N)=C(C#N)C(C#N)=C2C(C)CC1 (stereo unspecified)	10.8	-5.3	17.1	0.28	5.0	8.3
CC1(C)NC(=O)N(CCCCOc2ccc3ccccc3c2Cl)C1=O	.	0.1	40.8*	-1.72	-2.5	1.7
O=C(C=C1SCCS1)/C=C/c1ccco1	.	6.3	31.7*	0.74	-4.5	.
CC(=O)c1c(C)[nH]c(C(=O)CSc2nnc(C3CCCCC3)n2N)c1C	-2.6	0.1	5.8	-1.04	7.4	4.4
COCCn1nnnc1C(c1ccc(OC)c(OC)c1)N1CCN(c2nc3ccccc3s2)CC1 (stereo unspecified)	10.7	2.5	.	-3.37*	.	5.0
CC1(C)Cc2c(c(N3CCOCC3)nc3sc4c(NCc5ccco5)nnnc4c23)CS1	8.2	6.6	16.7	0.3	10.9	24.1*
CC1CCC(C(C)C)C(OCC(O)CN2CCOCC2)C1 (stereo unspecified)	.	-2.0	10.5	-0.44	9.2	7.2
CCOC(=O)c1c(C)oc2ccc(NS(=O)(=O)c3ccc4c5c(cccc35)C(=O)N4)cc12	68.1*	10.0	8.7	-2.59	6.6	2.5
O=C(COc1nnc2ccccn12)N1CCN(S(=O)(=O)c2ccccc2)CC1	14.1	-2.9	.	0.3	.	3.2
SMILES	Ecoli tolC	FAK inh	PostGolgi ctrl	Pyk2 oligo antag	PostGolgi yeast	Calb biofilm kill
CCC(=O)c1ccc(O)c(CC=C(C)C)c1	.	1.3	31.4*	-1.62	6.7	.
COC(=O)CNC(=O)C(C)NC(=O)CNC(=O)OCc1ccccc1 (stereo unspecified)	.	5.7	4.2	0.1	-11.1	-0.6
Cc1ccccc1-n1nnnc1SCc1csc(-c2ccccc2)n1	54.9	-0.4	24.9	-2.78	-7.0	3.7
CC1C/C(=N/N2C(=O)CSC2=S)CC(C)(C)C1 (stereo unspecified)	.	-4.4	-6.4	-0.15	6.1	.
CCCN=Cc1sc2ccc(OCC)cc2c1O	12.2	2.1	13.3	0	-0.5	5.9
O=C(O)c1cccc2c1C(=O)N(Cc1ccncc1)C2	-13.2	5.8	34.8*	0.17	-11.7	-3.1
O=C(CN(c1ccc(F)cc1)S(=O)(=O)c1ccc2c(c1)OCCO2)NCC1CCCO1 (stereo unspecified)	-1.7	0.6	33.3*	-1.44	-5.1	3.2
O=C(Nc1ccon1)c1csc2c1CCCC2	-1.7	1.6	32.0*	-0.93	17.4	4.8
O=c1[nH]c2ccccc2n1CCC1CCCCC1	.	1.0	49.5*	-0.86	1.1	1.1
CCOc1ccc(Cl)cc1CN1CCOCC1	.	-1.3	13.1	-0.49	-7.2	4.8
C=C(Cl)COc1ccc2c(CCCC)cc(=O)oc2c1	.	2.9	30.9*	-0.57	-1.4	-0.1
CC1CCCCN1Cc1ccc(-c2nnn(CC(=O)NC3CCCCC3)n2)cc1 (stereo unspecified)	.	-2.0	.	-0.26	.	7.3
Cn1c(Cn2c(=O)sc3ccccc32)nnc1SCC(=O)N1CCOCC1	-6.5	.	9.9	.	-9.3	14.0
CCS(=O)(=O)N1CCCC(C(=O)NC2CCCCC2)C1 (stereo unspecified)	-23.2	4.2	-9.1	0.51	-14.4	3.1
COc1ccc(NS(=O)(=O)c2ccc(SC)cc2)c(OC)c1	.	4.9	13.4	-0.31	3.4	2.8
COC(=O)c1nn(-c2ccc3c(c2)OCO3)cc1O	.	-2.4	37.3*	-0.32	3.7	5.6
Cn1c(NCc2ccccc2O)nc2ccccc21	17.9	.	-4.8	-0.8	-5.2	5.7
Cc1ccc(C)c(S(=O)(=O)C(C#N)c2nc3ccccc3nc2N2CCOCC2)c1 (stereo unspecified)	70.0*	-5.0	4.1	-0.07	-3.3	4.3
Cn1c(=O)c2c(nc(NCc3ccccc3)n2Cc2ccc(F)cc2)n(C)c1=O	8.1	-8.9	39.0*	.	-2.5	4.7
CC(C)C(c1nnnn1C1CCCC1)N1c2ccccc2CC1C (stereo unspecified)	73.9*	-3.0	-6.4	0	2.2	1.4
O=C1c2[nH]nc(-c3ccccc3O)c2C(c2ccccc2F)N1Cc1ccco1 (stereo unspecified)	100.0*	10.5	9.8	-3.41*	-3.1	4.4
Cc1cc(C)n(-c2ncnc3sc4c(c23)CCCC4)n1	4.5	-2.0	7.6	0.24	-2.1	2.5
Cc1ccc(C(=O)O/N=C2\CCCc3ccccc32)cc1	.	-0.8	37.8*	0.01	-2.3	.
CCOC(=O)c1ccc(N=C2S/C(=C\c3cc(C)n(-c4cccnc4)c3C)C(=O)N2C)cc1	.	-1.9	10.3	-0.97	2.3	.
Cn1c(=O)c(Cc2ccccc2)c(O)c2ccccc21	.	-0.8	49.1*	-0.08	2.4	2.8
O=C(NC1CCCCC1)C(c1ccc2ncccc2c1)N(Cc1cccs1)C(=O)c1cccs1 (stereo unspecified)	.	7.4	1.4	-2.85	25.0	.
